# KCNQ1 block = blocks the human KCNQ1 potassium channel. P51787. CHO-K1 KCNQ1, FluxOR thallium flux fluorescence; active compounds read high. B-score at 10 µM. actives 1.3% (n = 310,000). AID 2642;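 active = compounds whose thallium flux B-score, printed positive for inhibition, exceeds three library SD while starting fluorescence stays within three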;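 note: channel opened by potassium depolarization with thallium stimulus after 20 min compound exposure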
# KCNK9 block = human KCNK9 channel inhibition; AID 488922; actives 1.2% (n = 310,000); B-score at 10 µM; HEK293 KCNK9, FluxOR thallium flux fluorescence; active compounds read low; Q9NPC2;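 active = ratio B-score over 3 SD below the library mean, with starting fluorescence within 5 SD of its mean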;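 note: negative B-score means less thallium flux so channel inhibition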
# Target sequence (Q9NPC2 whole entry, looked up): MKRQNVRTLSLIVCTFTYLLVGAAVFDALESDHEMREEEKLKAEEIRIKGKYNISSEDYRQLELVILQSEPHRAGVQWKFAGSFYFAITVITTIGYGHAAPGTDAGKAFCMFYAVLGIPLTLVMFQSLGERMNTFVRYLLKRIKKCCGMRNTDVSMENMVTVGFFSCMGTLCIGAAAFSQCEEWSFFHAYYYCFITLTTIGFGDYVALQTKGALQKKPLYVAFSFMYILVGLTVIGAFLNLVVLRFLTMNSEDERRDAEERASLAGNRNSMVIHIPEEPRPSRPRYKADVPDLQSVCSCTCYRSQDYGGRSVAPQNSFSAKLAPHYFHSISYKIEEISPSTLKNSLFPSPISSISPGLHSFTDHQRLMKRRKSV
# KCNK3 block = human KCNK3 channel inhibition, primary screen; actives 0.84% (n = 340,000); B-score at 10 µM; O14649; CHO-KCNK3 thallium flux, FluxOR fluorescence; active compounds read low; AID 602410;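 active = B-score under library mean minus 4 SD, starting fluorescence ratio at most library mean plus 5 SD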;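 note: more negative B-score means stronger inhibition of thallium flux through KCNK3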
# hERG rescue = hERG (human) protection from proarrhythmic block; CHO-hERG, FluxOR thallium flux, dofetilide IC70 present; AID 1511; actives 0.51% (n = 310,000); activation (rescue from dofetilide block), less the hit threshold, % at 10 µM; Q12809;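 active = activation above the mean of controls blocked by dofetilide plus 5 SD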;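 note: thallium influx through hERG after potassium depolarization seen as dye fluorescence rise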
# KCNQ1 pot = human KCNQ1 channel potentiation or activation. P51787. CHO-K1 KCNQ1, thallium flux FluxOR fluorescence; active compounds read high. B-score at 10 µM. AID 2648. actives 0.35% (n = 310,000);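 active = fluorescence ratio B-score, a plate-corrected score, at least three library SD, with initial intensity B-score within 5 SD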
#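 Material: CHO-K1 cells stably expressing KCNQ1. Medium: assay buffer for compound exposure, DMSO matched across wells. Reagent: K+/Tl+ depolarizing stimulus. Compound dosing: single-concentration screen. Times: 37 °C overnight plating, 90-min dark dye load, 20-min compound pretreatment. Technique: FluxOR Tl+ flux fluorescence.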
# KCNK3 inh conf = confirmation of human KCNK3 two-pore domain potassium channel inhibitors. CHO-KCNK3 thallium flux, FluxOR fluorescence; 0% buffer, 100% carvedilol maximal block. ratio percent of control, % at 10 µM. AID 651638. shares compounds with KCNK3 block. actives 99% (n = 2,400);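 active = ratio percent of control, averaged over triplicates, above buffer control mean plus 5 SD, cut at about 64% in these data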;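 note: ratio is the fluorescence rise from min to max over baseline after thallium stimulus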
# KCNK3 noninduced = counter-screen for KCNK3 inhibitors: effect in non-induced cells; actives 40% (n = 2,400); thallium flux ratio (lower = more inhibition) at 10 µM; non-induced KCNK3 parental cells, FluxOR thallium flux; active compounds read low; shares compounds with KCNK3 block;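 active = thallium flux ratio, averaged over three wells, more than 5 SD below the buffer control mean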;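 note: host cells are CHO cells without KCNK3 induction; ratio is peak minus trough fluorescence over baseline then normalized to buffer controls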
# * hit, by the source's call; i = inactive; x = not tested or not shown. Shown are actives, neighbours in structure and some others; about 3.1% of the full set was active somewhere.
SMILES,KCNQ1 block,KCNK9 block,KCNK3 block,hERG rescue,KCNQ1 pot,KCNK3 inh conf,KCNK3 noninduced
COc1ccccc1C(C)Nc1nc(-c2cccnc2)nc2ccccc12 (stereo not given),i,i,-11.2*,-15.6,i,125.0*,i
COc1ccc(C(=S)N2CCOCC2)cc1OC(=O)c1ccc(C)cc1,i,i,i,-7.2,i,x,x
O=C(CCc1ccccc1Cl)Nc1cc(S(=O)(=O)N2CCOCC2)ccc1N1CCCC1,x,x,i,x,x,x,x
Clc1ccc(OCc2nc(-c3ccc(Br)o3)no2)cc1,i,i,i,-5.2,i,x,x
CCc1ncc(CN2CCCC(C(=O)Nc3cccc(-c4cccc(C)c4)c3)C2)cn1 (stereo not given),i,i,-10.9*,-13.1,i,114.7*,0.152*
COC(=O)c1ccc2c(=O)n(Cc3ccc(C(=O)NCCCN4CCC(C)CC4)cc3)c(=S)[nH]c2c1,i,i,i,-4.3,i,x,x
COc1ccc(/C(C)=N/NS(=O)(=O)c2cc(C)ccc2C)c(OC)c1,i,i,-10.4*,-8.4,i,96.7*,i
COc1ccc(OC)c(C2=NS(=O)(=O)N(C)C(C(=O)Nc3cccc(C(C)=O)c3)=C2)c1,i,i,-8.78*,-10.0,i,122.3*,0.153*
O=C(Nc1ccc(Cl)c(Cl)c1)N1N=CCC1c1ccccc1 (stereo not given),i,-6.63*,-9.5*,-7.0,i,116.3*,i
Cc1cc(NCCCO)n2c(nc3ccccc32)c1C#N,i,i,i,-2.2,i,x,x
O=C(Nc1ccccc1N1CCN(C(=O)c2ccc(Cl)cc2)CC1)c1cc2ccccc2o1,i,i,-12.3*,-5.8,i,121.0*,0.143*
Cc1ccc(Nc2cc(C)nc(NCc3ccccc3)n2)cc1,i,i,i,-30.6,i,x,x
COc1ccc(N(CC(=O)NCCSCc2ccco2)S(=O)(=O)c2ccccc2)cc1Cl,i,i,-10.1*,-3.1,i,106.0*,i
COc1cccc(CN2CCN(S(=O)(=O)c3ccc(Cl)s3)CC2)c1,i,i,-9.22*,-3.8,i,116.3*,0.127*
COc1cccc(NC(=O)CN(C)C(=O)c2cc(-c3ccc(F)cc3)nc3ccccc23)c1,i,i,-9.3*,-25.0,i,133.0*,0.11*
COc1ccc(C)cc1NC(=O)c1cccc(C(=O)Nc2cc(C)ccc2OC)c1,i,-8.04*,-10.6*,-7.0,i,106.3*,i
COc1cccc(C(=O)Nc2cccc(NC(=O)c3ccccc3Cl)c2)c1,i,i,-12.2*,-2.1,i,96.3*,i
Cc1ccc(S(=O)(=O)N(C)c2ccc(OCc3cccc(C)c3)cc2)cc1,i,i,-9.31*,-14.2,i,108.0*,0.155*
CCc1c(C)nc2cc(-c3ccc(OC)c(OC)c3)nn2c1N1CCC(C)CC1,i,i,-8.94*,-15.9,i,103.7*,i
COc1ccc(Br)cc1CN(C)CC(=O)NCCc1ccccc1,i,i,-10.2*,-10.7,i,101.7*,i
Cc1cc(C(=O)Cn2nnc3ccccc3c2=O)c(C)n1Cc1cccs1,i,i,-9.06*,-2.2,i,111.0*,i
COc1ccccc1/C=N/NC(=O)CSc1ccc2ccccc2n1,i,i,-11.1*,-6.6,i,114.0*,i
O=C(Nc1nccs1)C1CCCN1/C=C/C(=O)C(F)(F)F (stereo not given),i,i,i,-2.2,i,x,x
CCCCC(=O)Nc1cccc(-c2cn3ccccc3n2)c1,i,i,-8.72*,-8.0,i,120.7*,0.131*
CSc1ccccc1OCc1cc(C(=O)N2CCNC(=O)C2)no1,i,i,i,-12.0,i,x,x
SMILES,KCNQ1 block,KCNK9 block,KCNK3 block,hERG rescue,KCNQ1 pot,KCNK3 inh conf,KCNK3 noninduced
O=[N+]([O-])c1c(Nc2ccccc2O)ccc2nonc12,i,i,i,-1.1,i,x,x
CC1=NN(C(=O)CSCc2ccccc2)C(O)(c2ccc(F)cc2)C1 (stereo not given),i,-6.88*,-9.22*,-5.2,i,94.7*,i
Cc1ccc(NC(=O)c2c(C(F)(F)F)nn(C)c2SCc2ccc(Cl)cc2)cc1C,i,i,-10.1*,-9.4,i,110.3*,0.158*
CC(C(c1ccc2c(c1)OCO2)c1c(N)n(C)c(=O)n(C)c1=O)[N+](=O)[O-] (stereo not given),i,i,i,-2.0,i,x,x
O=C(CC1Sc2ccccc2NC1=O)NNc1cccc(Cl)c1Cl (stereo not given),x,x,i,x,x,x,x
O=S(=O)(N1CCCCC1)N1CCN(c2cc(Cl)ccc2Cl)CC1,i,i,-9.16*,-4.3,i,111.3*,i
Cc1cccc(NC(=O)CNC(=O)c2cc(C3CC3)nn2-c2ccccc2)c1C,x,x,i,x,x,x,x
N#Cc1sc2nc(-c3cccs3)cc(-c3ccc(Cl)cc3)c2c1N,i,-6.97*,-14.2*,-11.1,i,131.7*,i
CCOc1ccc(CN2CCN(Cc3cn(CC)nc3C)CC2CCO)cc1 (stereo not given),i,i,i,-4.6,i,x,x
Nc1[nH]c(=O)nc2snnc12,x,x,i,x,x,x,x
CCCn1c(=O)c2c(C(=O)OCC)cc(-c3ccco3)nc2n(CCC)c1=O,i,i,i,-15.3,i,x,x
CCc1c(C)nc2cc(-c3ccc(OC)c(OC)c3)nn2c1N1CCCC1,i,i,-9.63*,-1.6,i,109.0*,i
CC(=O)Nc1ccc(Br)c2ccccc12,i,i,i,-10.7,i,x,x
CC(C)/C=N\NC(=O)CCCCC(=O)N/N=C/C(C)C,i,i,i,-3.2,i,x,x
CC(Oc1ccc(Cl)cc1)C(=O)NCC1CCCO1 (stereo not given),i,i,i,-3.2,i,x,x
COc1ccc(-c2noc(CN(C)C(=O)c3ccc4c(c3)OCO4)n2)cc1OC,i,i,i,-4.1,i,x,x

# From PubChem
